Source: ChEMBL document CHEMBL5104184, “Chemical Toolkit for PARK7: Potent, Selective, and High-Throughput” (J Med Chem, 2022)
Values belong to the molecule of their own block, whether it stands above or below them. Calls of active or inactive are those of the source. The rule behind the calls is not given here.

Legend:
[1] = molecular target: T1, Parkinson disease protein 7 (Homo sapiens) (UniProt Q99497); assay: Inhibition of N-terminal GST-tagged human recombinant PARK7 expressed in Escherichia coli BL21(DE3)Rosetta2 cells using SRK59 as fluorescent probe at 2 uM preincubated for 1 hr followed by SRK59 addition for 30 mins by Gel-based competition assay; conditions: time 90.0 min
T1 sequence (whole entry): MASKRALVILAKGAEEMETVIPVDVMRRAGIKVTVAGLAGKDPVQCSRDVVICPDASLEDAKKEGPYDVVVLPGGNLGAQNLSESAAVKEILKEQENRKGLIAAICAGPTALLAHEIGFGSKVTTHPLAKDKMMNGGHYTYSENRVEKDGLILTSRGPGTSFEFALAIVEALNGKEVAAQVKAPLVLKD
How it was run: (§1)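 Recombinant PARK7 and UCHL1 (1 μM each, mixed) or PARK7 alone, in 50 mM Tris-HCl, 150 mM NaCl, 2 mM TCEP, pH 7.5. Treated with compound at 2 μM or a serial dilution for 1 h at 37 °C. Then 8RK59 probe (2 μM final) added for 30 min at 37 °C. Run on SDS-PAGE; remaining labelling read by fluorescence scan.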

[2] = molecular target: Ubiquitin carboxyl-terminal hydrolase isozyme L1 (Homo sapiens) (UniProt P09936); assay: Inhibition of UCHL1 (unknown origin) using SRK59 as fluorescent probe at 2 uM preincubated for 1 hr followed by SRK59 addition for 30 mins by Gel-based competition assay; conditions: time 90.0 min; how it was run: as §1
[3] = molecular target: Ubiquitin carboxyl-terminal hydrolase isozyme L1 (Homo sapiens) (UniProt P09936); assay: Inhibition of UCHL1 in human HEK293T cells assessed as reduction in Rho-Ub-PA-labelled UCHL1 band intensity at 5 uM incubated for 1 hr followed by incubation with Rho-Ub-PA for 30 mins by fluorescence scanning based analysis; assay type: cell-based; conditions: time 90.0 min
[4] = molecular target: T1, Parkinson disease protein 7 (Homo sapiens); assay: Binding affinity to N-terminal GST-tagged human recombinant PARK7 expressed in Escherichia coli BL21(DE3)Rosetta2 cells at 1 uM measured after 1 hr by fluorescence scanning analysis
How it was run: (§2)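 Purified recombinant PARK7 (GST-tagged in E. coli BL21(DE3) Rosetta2, tag removed by 3C protease, then gel filtration), 1 μM final. Incubated with probe at 0, 0.1, 0.5, 1, 2, 5 or 10 μM for 1 h at 37 °C in 50 mM Tris-HCl, 150 mM NaCl, 2 mM TCEP, pH 7.5. Stopped with LDS sample buffer, run on SDS-PAGE, read by fluorescence scan, then Coomassie stain.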

[5] = molecular target: T1, Parkinson disease protein 7 (Homo sapiens); assay: Binding affinity to N-terminal GST-tagged human recombinant PARK7 expressed in Escherichia coli BL21(DE3)Rosetta2 cells at 1 uM measured after 1 hr by coomassie staining based analysis; how it was run: as §2
[6] = molecular target: T1, Parkinson disease protein 7 (Homo sapiens); assay: Inhibition of N-terminal GST-tagged human recombinant PARK7 expressed in Escherichia coli BL21(DE3)Rosetta2 cells using DiFMUAc as substrate at 12.5 to 100 uM preincubated with enzyme for 1 hr followed by substrate addition and measured for 1 hr by DiFMUAc assay based fluorescence analysis; conditions: dose 12.5-100 µM, time 2.0 hrs
How it was run: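 PARK7 GST fusion was expressed in E. coli BL21(DE3) Rosetta2, purified on glutathione beads, cut with 3C protease and polished by SEC. Enzyme at 0.1 μM final in PBS was preincubated with compound at 100, 37.5 or 12.5 μM final. DiFMUAc was then added at 300 μM final, and fluorescence (ex/em 350/450 nm) was monitored for 1 h. Run in triplicate.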

[7] = molecular target: T1, Parkinson disease protein 7 (Homo sapiens); assay: Inhibition of PARK7 in human HEK293T cells assessed as reduction in JQ-92 labelled PARK7 band intensity at 0.1 to 50 uM incubated for 1 hr followed by incubation with JQ-92 for 30 mins by fluorescence scanning based analysis; assay type: cell-based; conditions: dose 0.1-50 µM, time 90.0 min
[8] = molecular target: T1, Parkinson disease protein 7 (Homo sapiens); assay: Inhibition of PARK7 in human HEK293T cells assessed as reduction in JQ-92 labelled PARK7 band intensity at 1 uM incubated for 1 hr followed by incubation with JQ-92 for 30 mins by fluorescence scanning based analysis; assay type: cell-based; conditions: time 90.0 min
[9] = molecular target: T1, Parkinson disease protein 7 (Homo sapiens); assay: Binding affinity to N-terminal GST-tagged human recombinant PARK7 expressed in Escherichia coli BL21(DE3)Rosetta2 cells at 5 uM measured after 1 hr by fluorescence scanning analysis; how it was run: as §2
[10] = molecular target: T1, Parkinson disease protein 7 (Homo sapiens); assay: Binding affinity to N-terminal GST-tagged human recombinant PARK7 expressed in Escherichia coli BL21(DE3)Rosetta2 cells at 5 uM measured after 1 hr by coomassie staining based analysis; how it was run: as §2
[11] = molecular target: T1, Parkinson disease protein 7 (Homo sapiens); assay: Binding affinity to PARK7 in UCHL1 knockdown human HEK293T cells at 1 uM incubated for 1 hr by fluorescence scanning based analysis; assay type: cell-based
How it was run: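 HEK293T cells were siRNA-transfected with Dharmafect 1 and cultured 3 days, then lysed in Triton X-100/TCEP Tris buffer (pH 7.5) with protease inhibitors. Lysate labelled with probe at 1 μM final for 1 h at 37 °C. Read by SDS-PAGE Cy5 fluorescence scan (635/655 nm), then immunoblot for UCHL1/PARK7 with actin as loading control.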

[12] = molecular target: T1, Parkinson disease protein 7 (Homo sapiens); assay: Binding affinity to N-terminal GST-tagged human recombinant PARK7 expressed in Escherichia coli BL21(DE3)Rosetta2 cells at 2 uM measured after 1 hr by fluorescence scanning analysis; how it was run: as §2
[13] = molecular target: T1, Parkinson disease protein 7 (Homo sapiens); assay: Binding affinity to PARK7 in human HEK293T cells at 1 uM incubated for 1 hr by fluorescence scanning based analysis; assay type: cell-based
[14] = molecular target: T1, Parkinson disease protein 7 (Homo sapiens); assay: Binding affinity to PARK7 in human HEK293T cells at 0.5 to 1 uM incubated for 1 hr by western blot analysis; assay type: cell-based; conditions: dose 0.5-1 µM
[15] = molecular target: T1, Parkinson disease protein 7 (Homo sapiens); assay: Binding affinity to N-terminal GST-tagged human recombinant PARK7 expressed in Escherichia coli BL21(DE3)Rosetta2 cells at 2 uM measured after 1 hr by coomassie staining based analysis; how it was run: as §2
[16] = molecular target: T1, Parkinson disease protein 7 (Homo sapiens); assay: Binding affinity to PARK7 in human HEK293T cells at 0.5 uM incubated for 1 hr by fluorescence scanning based analysis; assay type: cell-based
[17] = molecular target: T1, Parkinson disease protein 7 (Homo sapiens); assay: Inhibition of PARK7 in human HEK293T cells assessed as reduction in JQ-92 labelled PARK7 band intensity incubated for 1 hr followed by incubation with JQ-92 for 30 mins by fluorescence scanning based analysis; assay type: cell-based; conditions: dose 0.1-20 µM, time 90.0 min, DDE = dose-dependent effect
[18] = molecular target: Ubiquitin carboxyl-terminal hydrolase isozyme L1 (Homo sapiens) (UniProt P09936); assay: Inhibition of UCHL1 (unknown origin) using SRK59 as fluorescent probe at 20 uM preincubated for 1 hr followed by SRK59 addition for 30 mins by Gel-based competition assay; conditions: time 90.0 min; how it was run: as §1
[19] = molecular target: T1, Parkinson disease protein 7 (Homo sapiens); assay: Inhibition of N-terminal GST-tagged human recombinant PARK7 expressed in Escherichia coli BL21(DE3)Rosetta2 cells using SRK59 as fluorescent probe at 0.5 uM preincubated for 1 hr followed by SRK59 addition for 30 mins by Gel-based competition assay; conditions: time 90.0 min; how it was run: as §1
[20] = molecular target: T1, Parkinson disease protein 7 (Homo sapiens); assay: Inhibition of N-terminal GST-tagged human recombinant PARK7 expressed in Escherichia coli BL21(DE3)Rosetta2 cells using SRK59 as fluorescent probe at 1 to 2 uM preincubated for 1 hr followed by SRK59 addition for 30 mins by Gel-based competition assay; conditions: dose 1-2 µM, time 90.0 min; how it was run: as §1

Sequence of Ubiquitin carboxyl-terminal hydrolase isozyme L1 (Homo sapiens) (P09936 whole entry, looked up): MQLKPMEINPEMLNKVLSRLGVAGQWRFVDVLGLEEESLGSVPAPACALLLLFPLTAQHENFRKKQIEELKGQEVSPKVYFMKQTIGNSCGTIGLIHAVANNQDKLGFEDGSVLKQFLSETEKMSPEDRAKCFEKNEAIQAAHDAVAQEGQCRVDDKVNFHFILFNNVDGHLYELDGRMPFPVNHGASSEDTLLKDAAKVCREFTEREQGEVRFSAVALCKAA

SMILES: N#CN1CC[C@H](C(=O)Nc2ncc(N3CCOCC3)s2)C1
inhibition [3]: Active

SMILES: O=c1ccc(NS(=O)(=O)c2cccc(S(=O)(=O)F)c2)c[nH]1
inhibition [6]: Active | inhibition [7]: Active | inhibition [8]: 100%

SMILES: CCC(C)c1ccc(NC(=O)CCl)cc1 (stereo not drawn)
inhibition [6]: Active | inhibition [7]: Active

SMILES: O=C(O)c1csc(C(=O)CCl)c1
inhibition [6]: Active | inhibition [7]: Active

SMILES: CC[N+]1=C(/C=C/C=C/C=C2/N(CCCCCC(=O)NCCCc3cn(CC(=O)N4CCc5nc(NC(=O)[C@@H]6CCN(C#N)C6)sc5C4)nn3)c3ccc(S(=O)(=O)O)cc3C2(C)C)C(C)(C)c2cc(S(=O)(=O)[O-])ccc21
Activity [4]: Active | Activity [5]: Active | Activity [11]: Active | Activity [12]: Active | Activity [13]: Active | Activity [14]: Active | Activity [15]: Active | Activity [16]: Active

SMILES: N#CN1CC[C@H](C(=O)Nc2nc3c(s2)CN(C(=O)Cc2ccncc2)CC3)C1
inhibition [1]: Active | inhibition [2]: 100%

Next, values leading:

inhibition [1]: Active | inhibition [2]: 100%
SMILES: CN1C(=O)CC(C(=O)N2CCc3nc(NC(=O)[C@H]4CCN(C#N)C4)sc3C2)[C@@H]1c1cccnc1 (stereo partly drawn)

Activity [4]: Active | Activity [5]: Active
SMILES: N#CN1CC[C@@H](C(=O)Nc2nc3c(s2)CN(C(=O)Cn2cc(CCCNC(=O)c4ccc(-c5c6ccc(=N)cc-6oc6cc(N)ccc56)c(C(=O)O)c4)nn2)CC3)C1

Activity [9]: Active | Activity [10]: Active
SMILES: CC1=CC(C)=[N+]2C1=C(CCCCc1cn(CC(=O)N3CCc4nc(NC(=O)[C@@H]5CCN(C#N)C5)sc4C3)nn1)c1c(C)cc(C)n1[B-]2(F)F

inhibition [1]: Active | inhibition [2]: 100%
SMILES: N#CN1CC[C@H](C(=O)Nc2nc3c(s2)CN(C(=O)CCCCBr)CC3)C1

inhibition [3]: Active | inhibition [2]: Active
SMILES: N#CN1CC[C@H](C(=O)Nc2nc3c(s2)CN(C(=O)CN=[N+]=[N-])CC3)C1

inhibition [17]: Dde | inhibition [18]: Active | inhibition [1]: 100% | inhibition [19]: Active | inhibition [20]: 100%
SMILES: N#CN1CC[C@@H](C(=O)Nc2nc3c(s2)CN(C(=O)CN=[N+]=[N-])CC3)C1
